# Measurements: ChEMBL document CHEMBL3124803, “Integrating docking scores, interaction profiles and molecular descriptors to improve the accuracy of molecular docking: toward the discovery of novel Akt1 inhibitors” (Eur J Med Chem, 2014)
# pIC50: −log10 of the molar value.
# Assays:
# HCT-116 = assay: Cytotoxicity against human HCT116 cells assessed as growth inhibition after 72 hrs by MTT assay; format: functional, cell-based; details: HCT-116, 72 h
# Summary of the method: (§1)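 Cells exposed to compound for 72 h, then MTT added. Formazan crystals dissolved in DMSO and absorbance read at 570 nm. Run in triplicate in three independent experiments. IC₅₀ (50% cell growth inhibition) derived by dose-effect analysis.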
# [1] = target: RAC-alpha serine/threonine-protein kinase (Homo sapiens, UniProt P31749); assay: Inhibition of AKT1 (unknown origin) using ATP/eNOS as substrate incubated for 5 mins prior to substrate addition measured after 30 mins by fluorescence polarization assay
# OVCAR-8 = assay: Cytotoxicity against human OVCAR8 cells assessed as growth inhibition after 72 hrs by MTT assay; format: functional, cell-based; details: OVCAR-8, 72 h; summary of the method: as §1
# Sequence of RAC-alpha serine/threonine-protein kinase (P31749 whole entry): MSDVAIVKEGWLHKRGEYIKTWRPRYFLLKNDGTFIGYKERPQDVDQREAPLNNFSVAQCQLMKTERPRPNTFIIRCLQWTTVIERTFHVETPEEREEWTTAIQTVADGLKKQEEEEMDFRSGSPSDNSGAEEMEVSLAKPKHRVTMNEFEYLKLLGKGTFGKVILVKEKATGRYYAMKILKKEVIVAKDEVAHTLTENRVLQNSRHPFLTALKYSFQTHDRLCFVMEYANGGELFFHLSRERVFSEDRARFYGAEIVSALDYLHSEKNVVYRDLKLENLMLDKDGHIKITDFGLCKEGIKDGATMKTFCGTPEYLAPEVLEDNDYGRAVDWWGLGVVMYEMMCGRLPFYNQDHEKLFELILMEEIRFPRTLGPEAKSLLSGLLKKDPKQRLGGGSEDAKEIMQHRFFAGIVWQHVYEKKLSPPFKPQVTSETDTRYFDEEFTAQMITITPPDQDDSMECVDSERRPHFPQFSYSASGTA
smiles,measurement,setting,value
NCC1(c2ccc(Cl)c(Cl)c2)CCN(c2cc(N)ncn2)CC1,pIC50,HCT-116,4.70
same,pIC50,[1],5.36
Nc1ncnc(N2CCN(C(=O)[C@@H](N)Cc3ccccc3)CC2)c1Cl,pIC50,HCT-116,4.54
same,pIC50,[1],5.74
Nc1ncnc(N2CCN(C(=O)C(N)Cc3ccccc3)CC2)c1Br (racemic),pIC50,HCT-116,5.21
same,pIC50,[1],6.36
CNc1cc(N2CCC(CN)(c3ccc(Cl)c(Cl)c3)CC2)ncn1,pIC50,HCT-116,4.78
same,pIC50,[1],5.74
Nc1ncnc(N2CCN(C(=O)C(N)Cc3ccc(Cl)cc3)CC2)c1Br (racemic),pIC50,HCT-116,5.29
same,pIC50,OVCAR-8,4.64
same,pIC50,[1],8.11
Nc1ncnc(N2CCN(C(=O)C(N)Cc3ccc(Cl)cc3)CC2)c1Cl (racemic),pIC50,HCT-116,5.36
same,pIC50,OVCAR-8,4.58
same,pIC50,[1],7.77
